Laboratory results: ChEMBL document CHEMBL4118192, “BET bromodomain ligands: Probing the WPF shelf to improve BRD4 bromodomain affinity and metabolic stability” (Bioorg Med Chem, 2018)

Legend:
[1] = target: Bromodomain-containing protein 4 (Homo sapiens, UniProt O60885); assay: Inhibition of human partial length BRD4 bromodomain 2 (K333 to E460 residues) expressed in bacterial expression system assessed as residual activity at 1 uM by BROMOscan assay relative to control
[2] = target: CREB-binding protein (Homo sapiens) (UniProt Q92793); assay: Inhibition of human partial length CREBBP (R1081 to G1197 residues) expressed in bacterial expression system assessed as residual activity at 1 uM by BROMOscan assay relative to control
HCC 2998 = assay: Growth inhibition of human HCC2998 cells after 48 hrs by sulforhodamine B assay; format: functional; settings: HCC 2998, 48 h
Method in brief: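 NCI-60 panel screen. Cells were exposed for 48 h at five concentrations between 10 nM and 100 μM. Cellular protein was read by sulforhodamine B staining, and GI50 and total growth inhibition (TGI) concentrations were derived.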

RXF 393 = assay: Growth inhibition of human RXF393 cells at 10 uM after 48 hrs by sulforhodamine B assay relative to control; format: functional; settings: RXF 393, 48 h, read-out: GI
Method in brief: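 NCI-60 human cancer cell line screen, single-dose pass: cells exposed to 10 μM for 48 h. Cellular protein content read out by sulforhodamine B staining, and growth inhibition expressed relative to untreated control.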

Chain of CREB-binding protein (Homo sapiens) (Q92793 2-2442 limits assumed): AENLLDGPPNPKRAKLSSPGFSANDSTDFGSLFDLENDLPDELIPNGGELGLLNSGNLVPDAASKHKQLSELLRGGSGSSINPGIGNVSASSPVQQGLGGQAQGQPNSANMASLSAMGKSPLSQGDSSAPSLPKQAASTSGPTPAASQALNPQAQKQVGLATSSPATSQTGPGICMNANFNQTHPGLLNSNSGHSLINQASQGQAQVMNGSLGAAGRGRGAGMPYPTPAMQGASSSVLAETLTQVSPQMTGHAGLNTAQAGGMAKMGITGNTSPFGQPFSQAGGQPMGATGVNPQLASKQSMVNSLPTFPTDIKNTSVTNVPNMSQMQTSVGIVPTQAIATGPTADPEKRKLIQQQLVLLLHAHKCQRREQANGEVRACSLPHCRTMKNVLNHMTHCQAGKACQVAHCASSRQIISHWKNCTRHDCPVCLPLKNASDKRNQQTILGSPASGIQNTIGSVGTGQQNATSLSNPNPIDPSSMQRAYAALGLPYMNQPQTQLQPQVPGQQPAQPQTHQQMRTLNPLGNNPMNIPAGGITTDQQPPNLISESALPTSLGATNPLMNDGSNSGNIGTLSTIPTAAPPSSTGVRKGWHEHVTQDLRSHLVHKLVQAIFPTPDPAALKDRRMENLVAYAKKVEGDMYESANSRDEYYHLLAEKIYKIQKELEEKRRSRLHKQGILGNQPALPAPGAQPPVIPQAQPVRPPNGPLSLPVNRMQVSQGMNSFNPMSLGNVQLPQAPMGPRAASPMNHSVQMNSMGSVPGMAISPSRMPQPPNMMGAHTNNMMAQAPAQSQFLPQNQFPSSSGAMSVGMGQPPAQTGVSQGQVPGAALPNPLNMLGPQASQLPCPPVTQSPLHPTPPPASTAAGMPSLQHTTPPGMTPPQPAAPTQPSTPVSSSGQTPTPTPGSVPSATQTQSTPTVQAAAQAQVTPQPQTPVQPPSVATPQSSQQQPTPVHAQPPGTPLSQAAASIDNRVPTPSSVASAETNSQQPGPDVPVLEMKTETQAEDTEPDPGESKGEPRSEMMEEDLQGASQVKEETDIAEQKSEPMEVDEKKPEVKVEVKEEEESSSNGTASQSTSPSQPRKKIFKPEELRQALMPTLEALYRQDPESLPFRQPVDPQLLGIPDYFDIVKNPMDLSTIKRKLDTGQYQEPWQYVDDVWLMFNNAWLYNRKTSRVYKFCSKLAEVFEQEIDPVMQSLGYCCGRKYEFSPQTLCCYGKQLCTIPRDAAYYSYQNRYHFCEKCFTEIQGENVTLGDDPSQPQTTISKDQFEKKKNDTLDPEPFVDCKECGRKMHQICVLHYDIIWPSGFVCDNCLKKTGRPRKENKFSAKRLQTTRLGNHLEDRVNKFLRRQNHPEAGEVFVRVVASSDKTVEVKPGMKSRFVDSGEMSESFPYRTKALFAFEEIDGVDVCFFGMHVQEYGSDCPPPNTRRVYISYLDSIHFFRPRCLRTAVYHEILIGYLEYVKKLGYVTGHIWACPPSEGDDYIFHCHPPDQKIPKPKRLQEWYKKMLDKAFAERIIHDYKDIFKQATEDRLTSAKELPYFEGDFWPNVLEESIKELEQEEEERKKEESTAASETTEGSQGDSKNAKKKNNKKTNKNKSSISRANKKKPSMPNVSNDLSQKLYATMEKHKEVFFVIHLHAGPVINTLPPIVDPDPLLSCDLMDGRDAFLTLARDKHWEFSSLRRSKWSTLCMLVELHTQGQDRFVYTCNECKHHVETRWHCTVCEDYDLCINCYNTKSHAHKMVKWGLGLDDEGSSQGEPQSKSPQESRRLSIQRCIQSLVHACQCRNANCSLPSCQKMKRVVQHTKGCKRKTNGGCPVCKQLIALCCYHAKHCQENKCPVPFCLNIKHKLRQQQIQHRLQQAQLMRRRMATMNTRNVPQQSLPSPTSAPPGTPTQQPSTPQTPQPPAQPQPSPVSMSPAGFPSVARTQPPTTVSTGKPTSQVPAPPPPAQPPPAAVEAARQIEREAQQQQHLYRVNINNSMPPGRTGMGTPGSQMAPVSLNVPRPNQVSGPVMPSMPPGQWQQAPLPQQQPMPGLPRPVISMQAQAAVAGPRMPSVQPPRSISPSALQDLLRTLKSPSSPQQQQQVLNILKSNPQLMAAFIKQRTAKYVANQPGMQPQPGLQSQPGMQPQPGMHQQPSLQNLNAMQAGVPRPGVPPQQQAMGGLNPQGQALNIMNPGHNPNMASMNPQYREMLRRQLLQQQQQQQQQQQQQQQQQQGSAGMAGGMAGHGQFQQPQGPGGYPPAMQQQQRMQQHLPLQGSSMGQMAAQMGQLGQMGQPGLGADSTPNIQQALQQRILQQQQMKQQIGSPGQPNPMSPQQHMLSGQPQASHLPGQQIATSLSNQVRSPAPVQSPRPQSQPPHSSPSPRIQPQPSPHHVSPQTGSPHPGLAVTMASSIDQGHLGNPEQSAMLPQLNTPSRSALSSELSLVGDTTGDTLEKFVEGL

Cc1noc(C)c1-c1cc(O)cc(C(O)c2ccccc2)c1 (centres undefined)
Activity [1]: 0.2%
Activity [2]: 43%
GI50 (HCC 2998): 8.55 µM

COc1ccccc1S(=O)(=O)Nc1ccc2c(c1)CN(C)C(=O)N2
inhibition of growth at 10 µM (RXF 393): 26.7%
